What was measured:
[1] = biological target: Lysine-specific demethylase 6B (Homo sapiens, UniProt O15054); test: Inhibition of human KDM6B catalytic domain expressed in Escherichia coli using methyl lysine peptide substrate by AlphaScreen assay
How it was run: (§1)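 AlphaScreen read-out: immunodetection of the lysine methylation state of the biotinylated histone peptide product, captured on streptavidin and Protein A conjugated beads. Reactions were run in the linear range with 2OG near or below its Km.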

[2] = biological target: T1, Lysine-specific demethylase 7A (Homo sapiens, UniProt Q6ZMT4); test: Inhibition of human KDM7A catalytic domain expressed in Escherichia coli by MALDI assay
T1 sequence (Q6ZMT4 whole entry): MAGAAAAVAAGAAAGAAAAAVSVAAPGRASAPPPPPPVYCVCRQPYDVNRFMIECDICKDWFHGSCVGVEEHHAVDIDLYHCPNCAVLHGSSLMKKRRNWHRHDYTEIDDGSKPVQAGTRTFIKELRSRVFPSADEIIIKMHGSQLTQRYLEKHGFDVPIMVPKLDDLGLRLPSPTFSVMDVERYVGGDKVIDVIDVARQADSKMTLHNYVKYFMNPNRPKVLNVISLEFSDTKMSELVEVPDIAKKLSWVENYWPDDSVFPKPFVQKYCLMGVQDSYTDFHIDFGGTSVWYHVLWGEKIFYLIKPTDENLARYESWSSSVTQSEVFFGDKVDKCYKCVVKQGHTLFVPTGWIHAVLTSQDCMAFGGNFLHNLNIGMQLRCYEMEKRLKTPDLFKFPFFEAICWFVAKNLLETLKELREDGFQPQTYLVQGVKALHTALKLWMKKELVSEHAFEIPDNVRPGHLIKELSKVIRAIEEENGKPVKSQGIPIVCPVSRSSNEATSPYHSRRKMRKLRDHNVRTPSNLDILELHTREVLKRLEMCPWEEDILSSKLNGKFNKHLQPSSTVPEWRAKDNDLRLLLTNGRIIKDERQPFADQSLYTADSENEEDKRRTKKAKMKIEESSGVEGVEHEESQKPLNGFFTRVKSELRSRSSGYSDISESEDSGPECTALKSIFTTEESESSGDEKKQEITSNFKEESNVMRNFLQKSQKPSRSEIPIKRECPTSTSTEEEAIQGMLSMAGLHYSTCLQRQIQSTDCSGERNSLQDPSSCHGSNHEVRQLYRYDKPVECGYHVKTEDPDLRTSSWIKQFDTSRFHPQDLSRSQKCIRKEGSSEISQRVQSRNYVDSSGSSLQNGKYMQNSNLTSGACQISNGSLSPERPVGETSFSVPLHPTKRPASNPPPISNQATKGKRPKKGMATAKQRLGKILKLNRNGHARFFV

[3] = biological target: T2, Gamma-butyrobetaine dioxygenase (Homo sapiens, UniProt O75936); test: Inhibition of human BBOX1 by fluorescence based assay
T2 sequence (O75936 whole entry): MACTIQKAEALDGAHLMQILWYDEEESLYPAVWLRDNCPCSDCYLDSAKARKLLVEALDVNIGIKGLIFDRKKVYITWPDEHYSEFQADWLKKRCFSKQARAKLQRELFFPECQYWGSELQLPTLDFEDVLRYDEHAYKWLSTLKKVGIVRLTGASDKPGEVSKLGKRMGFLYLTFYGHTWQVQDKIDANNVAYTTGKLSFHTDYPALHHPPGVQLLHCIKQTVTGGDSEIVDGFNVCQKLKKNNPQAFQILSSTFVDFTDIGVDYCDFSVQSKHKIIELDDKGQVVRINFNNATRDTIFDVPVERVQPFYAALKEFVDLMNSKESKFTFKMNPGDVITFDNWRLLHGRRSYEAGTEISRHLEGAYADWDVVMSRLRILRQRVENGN

Egl nine homolog 1 = Egl nine homolog 1 (Homo sapiens, UniProt Q9GZT9); test: Inhibition of human PHD2 expressed in Escherichia coli by AlphaScreen assay
[4] = biological target: Hypoxia-inducible factor 1-alpha inhibitor (Homo sapiens, UniProt Q9NWT6); test: Inhibition of human FIH expressed in Escherichia coli by MALDI assay
[5] = Inhibition of human KDM3A catalytic domain expressed in Sf9 cells methyl lysine peptide substrate by AlphaScreen assay
How it was run: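 AlphaScreen activity assay run within the linear range of the reaction. It immunodetects the lysine methylation state of a biotin-conjugated histone peptide product, using Streptavidin- and Protein A-conjugated beads.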

[6] = biological target: Lysine-specific demethylase 5C (Homo sapiens, UniProt P41229); test: Inhibition of human KDM5C catalytic domain expressed in Sf9 cells using methyl lysine peptide substrate by AlphaScreen assay; how it was run: as §1
[7] = biological target: T3, Lysine-specific demethylase 4E (Homo sapiens, UniProt B2RXH2); test: Inhibition of human KDM4E expressed in Escherichia coli using methyl lysine peptide substrate by AlphaScreen assay; how it was run: as §1
T3 sequence (B2RXH2 whole entry): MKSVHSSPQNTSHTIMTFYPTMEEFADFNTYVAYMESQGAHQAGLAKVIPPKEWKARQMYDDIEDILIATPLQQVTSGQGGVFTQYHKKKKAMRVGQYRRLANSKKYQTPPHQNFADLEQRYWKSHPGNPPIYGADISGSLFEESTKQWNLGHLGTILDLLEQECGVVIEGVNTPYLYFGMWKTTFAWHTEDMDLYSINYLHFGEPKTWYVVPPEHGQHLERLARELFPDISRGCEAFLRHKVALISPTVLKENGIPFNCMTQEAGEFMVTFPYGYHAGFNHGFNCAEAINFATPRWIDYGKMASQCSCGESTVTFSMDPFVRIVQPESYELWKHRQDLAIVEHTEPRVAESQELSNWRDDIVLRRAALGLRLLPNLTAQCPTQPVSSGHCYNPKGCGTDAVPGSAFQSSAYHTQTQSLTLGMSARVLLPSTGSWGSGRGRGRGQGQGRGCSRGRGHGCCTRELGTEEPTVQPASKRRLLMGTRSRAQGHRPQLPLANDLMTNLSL

[8] = biological target: T4, Lysine-specific demethylase 2A (Homo sapiens, UniProt Q9Y2K7); test: Inhibition of human KDM2A expressed in Escherichia coli using methyl lysine peptide substrate by AlphaScreen assay
T4 sequence (Q9Y2K7 whole entry): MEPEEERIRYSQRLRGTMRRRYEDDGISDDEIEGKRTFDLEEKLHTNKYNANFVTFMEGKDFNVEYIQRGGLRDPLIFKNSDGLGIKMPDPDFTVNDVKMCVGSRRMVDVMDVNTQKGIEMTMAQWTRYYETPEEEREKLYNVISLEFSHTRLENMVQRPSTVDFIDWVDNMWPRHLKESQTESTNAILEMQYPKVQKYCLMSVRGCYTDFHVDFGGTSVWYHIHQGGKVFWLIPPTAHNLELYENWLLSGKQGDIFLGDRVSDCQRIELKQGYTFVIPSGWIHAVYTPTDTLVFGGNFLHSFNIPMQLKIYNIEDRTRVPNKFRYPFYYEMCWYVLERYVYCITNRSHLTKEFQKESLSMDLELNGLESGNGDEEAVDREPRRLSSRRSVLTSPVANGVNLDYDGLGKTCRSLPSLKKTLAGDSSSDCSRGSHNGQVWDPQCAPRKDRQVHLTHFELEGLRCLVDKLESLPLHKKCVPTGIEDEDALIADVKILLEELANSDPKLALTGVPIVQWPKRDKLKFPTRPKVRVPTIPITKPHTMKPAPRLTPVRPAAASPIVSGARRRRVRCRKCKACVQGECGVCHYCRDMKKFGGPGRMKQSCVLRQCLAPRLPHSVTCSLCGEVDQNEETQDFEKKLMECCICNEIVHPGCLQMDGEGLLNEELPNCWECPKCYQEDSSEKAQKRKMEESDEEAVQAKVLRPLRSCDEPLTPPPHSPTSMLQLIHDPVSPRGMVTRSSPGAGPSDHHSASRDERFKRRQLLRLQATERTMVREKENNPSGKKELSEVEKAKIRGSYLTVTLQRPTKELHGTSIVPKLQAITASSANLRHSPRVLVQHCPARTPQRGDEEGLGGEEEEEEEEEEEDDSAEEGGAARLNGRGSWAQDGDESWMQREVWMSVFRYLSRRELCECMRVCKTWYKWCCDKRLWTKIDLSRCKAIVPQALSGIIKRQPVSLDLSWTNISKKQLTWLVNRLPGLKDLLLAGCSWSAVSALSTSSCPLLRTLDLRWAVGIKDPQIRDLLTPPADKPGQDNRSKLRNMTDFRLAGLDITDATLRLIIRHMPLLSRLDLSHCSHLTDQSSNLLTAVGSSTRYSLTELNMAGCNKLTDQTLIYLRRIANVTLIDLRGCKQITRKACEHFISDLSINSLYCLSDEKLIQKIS

[9] = biological target: Histone lysine demethylase PHF8 (Homo sapiens, UniProt Q9UPP1); test: Inhibition of human PHF8 expressed in Escherichia coli using methyl lysine peptide substrate by AlphaScreen assay
Sequence of Histone lysine demethylase PHF8 (Q9UPP1 whole entry): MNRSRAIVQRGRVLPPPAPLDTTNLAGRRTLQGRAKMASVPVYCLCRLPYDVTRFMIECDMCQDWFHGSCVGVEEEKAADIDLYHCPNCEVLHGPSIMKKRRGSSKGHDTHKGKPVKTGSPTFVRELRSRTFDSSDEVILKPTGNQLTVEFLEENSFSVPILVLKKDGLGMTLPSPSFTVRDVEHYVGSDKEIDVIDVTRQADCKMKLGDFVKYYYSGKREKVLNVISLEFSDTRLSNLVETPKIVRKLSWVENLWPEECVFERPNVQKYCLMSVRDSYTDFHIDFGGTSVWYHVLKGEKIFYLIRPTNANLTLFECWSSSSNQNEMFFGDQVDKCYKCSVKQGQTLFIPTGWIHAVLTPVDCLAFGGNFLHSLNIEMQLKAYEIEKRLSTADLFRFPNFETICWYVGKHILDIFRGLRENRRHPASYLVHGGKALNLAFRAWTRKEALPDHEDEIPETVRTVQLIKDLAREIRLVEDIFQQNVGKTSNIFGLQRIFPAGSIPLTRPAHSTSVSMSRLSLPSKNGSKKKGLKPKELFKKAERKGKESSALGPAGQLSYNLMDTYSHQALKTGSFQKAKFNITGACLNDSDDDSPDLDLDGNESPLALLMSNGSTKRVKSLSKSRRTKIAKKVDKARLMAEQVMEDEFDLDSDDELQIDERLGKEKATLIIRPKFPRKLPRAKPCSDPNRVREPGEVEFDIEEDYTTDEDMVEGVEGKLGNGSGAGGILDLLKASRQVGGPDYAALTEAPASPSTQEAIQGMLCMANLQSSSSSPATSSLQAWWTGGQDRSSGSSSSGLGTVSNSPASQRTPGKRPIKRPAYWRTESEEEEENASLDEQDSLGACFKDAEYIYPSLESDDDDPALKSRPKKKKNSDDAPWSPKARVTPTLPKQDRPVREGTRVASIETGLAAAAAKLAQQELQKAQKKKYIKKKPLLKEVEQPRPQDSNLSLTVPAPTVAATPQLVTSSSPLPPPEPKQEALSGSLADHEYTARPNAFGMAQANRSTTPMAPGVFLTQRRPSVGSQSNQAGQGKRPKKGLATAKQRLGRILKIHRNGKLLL

Sequence of Hypoxia-inducible factor 1-alpha inhibitor (Q9NWT6 whole entry, the tested form may be a part): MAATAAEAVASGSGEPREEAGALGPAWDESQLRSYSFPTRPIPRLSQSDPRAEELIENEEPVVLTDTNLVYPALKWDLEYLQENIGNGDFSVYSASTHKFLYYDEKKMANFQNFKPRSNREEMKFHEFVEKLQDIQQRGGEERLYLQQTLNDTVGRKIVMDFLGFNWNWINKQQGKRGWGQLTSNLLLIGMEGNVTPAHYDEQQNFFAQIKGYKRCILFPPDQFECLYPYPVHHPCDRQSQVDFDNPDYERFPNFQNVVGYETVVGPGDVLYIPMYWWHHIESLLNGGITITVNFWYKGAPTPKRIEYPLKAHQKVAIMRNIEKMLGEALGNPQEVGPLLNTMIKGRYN
Sequence of Lysine-specific demethylase 5C (P41229 whole entry, the tested form may be a part): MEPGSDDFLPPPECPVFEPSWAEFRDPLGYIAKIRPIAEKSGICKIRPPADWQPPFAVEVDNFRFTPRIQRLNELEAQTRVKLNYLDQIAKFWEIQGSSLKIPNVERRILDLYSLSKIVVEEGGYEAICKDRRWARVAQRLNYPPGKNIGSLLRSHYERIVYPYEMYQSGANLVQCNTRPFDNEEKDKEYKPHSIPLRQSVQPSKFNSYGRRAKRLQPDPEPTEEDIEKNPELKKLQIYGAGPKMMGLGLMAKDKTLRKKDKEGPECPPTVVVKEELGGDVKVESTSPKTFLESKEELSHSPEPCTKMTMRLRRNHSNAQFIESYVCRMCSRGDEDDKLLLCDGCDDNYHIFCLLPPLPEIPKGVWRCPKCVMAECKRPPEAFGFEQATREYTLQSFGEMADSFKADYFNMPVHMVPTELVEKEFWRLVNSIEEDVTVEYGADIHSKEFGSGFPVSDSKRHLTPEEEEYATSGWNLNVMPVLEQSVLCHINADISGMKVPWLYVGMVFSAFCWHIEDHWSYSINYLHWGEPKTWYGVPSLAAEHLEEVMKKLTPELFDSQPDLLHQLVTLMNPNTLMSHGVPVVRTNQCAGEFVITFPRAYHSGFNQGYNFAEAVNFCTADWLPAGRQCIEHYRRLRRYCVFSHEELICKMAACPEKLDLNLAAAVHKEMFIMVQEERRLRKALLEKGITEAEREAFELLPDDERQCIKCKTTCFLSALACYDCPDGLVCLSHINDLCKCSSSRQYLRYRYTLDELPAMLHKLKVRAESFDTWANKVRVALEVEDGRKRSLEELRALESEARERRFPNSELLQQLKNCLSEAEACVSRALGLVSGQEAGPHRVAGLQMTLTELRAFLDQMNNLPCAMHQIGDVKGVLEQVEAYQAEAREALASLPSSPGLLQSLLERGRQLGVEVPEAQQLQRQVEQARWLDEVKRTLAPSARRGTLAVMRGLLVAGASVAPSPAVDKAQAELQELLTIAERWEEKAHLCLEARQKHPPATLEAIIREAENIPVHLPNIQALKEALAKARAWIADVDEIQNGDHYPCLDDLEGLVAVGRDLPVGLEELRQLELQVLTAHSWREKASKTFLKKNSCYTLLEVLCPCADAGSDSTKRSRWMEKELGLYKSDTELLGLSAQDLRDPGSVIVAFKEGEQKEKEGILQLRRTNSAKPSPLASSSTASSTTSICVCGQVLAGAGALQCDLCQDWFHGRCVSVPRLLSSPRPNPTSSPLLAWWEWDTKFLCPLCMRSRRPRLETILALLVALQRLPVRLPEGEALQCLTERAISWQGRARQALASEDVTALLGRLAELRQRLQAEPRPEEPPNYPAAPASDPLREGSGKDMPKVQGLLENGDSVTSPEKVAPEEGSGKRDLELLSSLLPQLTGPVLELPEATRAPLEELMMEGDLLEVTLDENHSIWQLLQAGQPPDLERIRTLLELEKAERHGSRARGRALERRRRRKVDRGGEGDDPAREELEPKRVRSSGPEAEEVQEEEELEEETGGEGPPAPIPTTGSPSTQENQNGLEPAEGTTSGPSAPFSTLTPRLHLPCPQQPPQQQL
Sequence of Lysine-specific demethylase 6B (O15054 whole entry, the tested form may be a part): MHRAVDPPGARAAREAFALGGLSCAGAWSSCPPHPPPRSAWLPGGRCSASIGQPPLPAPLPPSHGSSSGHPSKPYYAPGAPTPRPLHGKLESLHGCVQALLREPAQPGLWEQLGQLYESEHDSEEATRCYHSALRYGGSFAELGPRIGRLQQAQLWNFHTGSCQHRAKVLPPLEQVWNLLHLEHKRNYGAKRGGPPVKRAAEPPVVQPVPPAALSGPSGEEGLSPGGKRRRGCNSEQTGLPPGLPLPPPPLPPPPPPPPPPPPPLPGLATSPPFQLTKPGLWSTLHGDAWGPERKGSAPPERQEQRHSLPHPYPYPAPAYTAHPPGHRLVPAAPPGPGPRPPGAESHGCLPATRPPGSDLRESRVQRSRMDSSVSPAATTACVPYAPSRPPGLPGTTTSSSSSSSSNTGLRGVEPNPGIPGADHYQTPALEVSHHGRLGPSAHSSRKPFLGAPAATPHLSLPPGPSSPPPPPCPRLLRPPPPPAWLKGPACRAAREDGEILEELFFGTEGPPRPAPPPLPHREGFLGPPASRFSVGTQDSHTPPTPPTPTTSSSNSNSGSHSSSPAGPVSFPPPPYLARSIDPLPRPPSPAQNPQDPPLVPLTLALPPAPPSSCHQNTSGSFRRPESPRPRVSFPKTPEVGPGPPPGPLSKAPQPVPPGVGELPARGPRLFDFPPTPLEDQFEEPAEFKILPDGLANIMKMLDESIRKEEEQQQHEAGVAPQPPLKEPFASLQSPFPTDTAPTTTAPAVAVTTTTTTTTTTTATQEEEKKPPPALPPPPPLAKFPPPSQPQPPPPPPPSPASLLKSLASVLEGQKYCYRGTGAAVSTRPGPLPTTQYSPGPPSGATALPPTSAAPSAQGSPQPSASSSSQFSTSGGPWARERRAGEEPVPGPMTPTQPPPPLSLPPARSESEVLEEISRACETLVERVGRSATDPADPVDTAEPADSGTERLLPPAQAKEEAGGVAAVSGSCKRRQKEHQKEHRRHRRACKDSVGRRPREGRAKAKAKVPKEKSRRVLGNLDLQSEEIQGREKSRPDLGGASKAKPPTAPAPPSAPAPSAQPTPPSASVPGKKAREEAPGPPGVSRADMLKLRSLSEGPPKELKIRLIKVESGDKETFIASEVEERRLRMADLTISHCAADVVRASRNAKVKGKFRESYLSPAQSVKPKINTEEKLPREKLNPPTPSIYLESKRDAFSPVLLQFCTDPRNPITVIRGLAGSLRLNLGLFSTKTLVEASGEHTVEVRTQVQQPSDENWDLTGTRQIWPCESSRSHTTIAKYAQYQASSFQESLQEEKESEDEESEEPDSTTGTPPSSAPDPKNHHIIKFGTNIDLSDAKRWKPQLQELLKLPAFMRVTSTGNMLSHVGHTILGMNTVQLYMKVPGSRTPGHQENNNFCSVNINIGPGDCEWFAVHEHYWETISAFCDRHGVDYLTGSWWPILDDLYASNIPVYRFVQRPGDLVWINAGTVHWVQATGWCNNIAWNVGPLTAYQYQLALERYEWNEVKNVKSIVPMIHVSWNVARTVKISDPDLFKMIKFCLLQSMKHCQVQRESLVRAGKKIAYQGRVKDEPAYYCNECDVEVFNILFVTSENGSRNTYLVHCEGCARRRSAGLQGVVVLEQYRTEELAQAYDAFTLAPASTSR
Sequence of Egl nine homolog 1 (Q9GZT9 whole entry): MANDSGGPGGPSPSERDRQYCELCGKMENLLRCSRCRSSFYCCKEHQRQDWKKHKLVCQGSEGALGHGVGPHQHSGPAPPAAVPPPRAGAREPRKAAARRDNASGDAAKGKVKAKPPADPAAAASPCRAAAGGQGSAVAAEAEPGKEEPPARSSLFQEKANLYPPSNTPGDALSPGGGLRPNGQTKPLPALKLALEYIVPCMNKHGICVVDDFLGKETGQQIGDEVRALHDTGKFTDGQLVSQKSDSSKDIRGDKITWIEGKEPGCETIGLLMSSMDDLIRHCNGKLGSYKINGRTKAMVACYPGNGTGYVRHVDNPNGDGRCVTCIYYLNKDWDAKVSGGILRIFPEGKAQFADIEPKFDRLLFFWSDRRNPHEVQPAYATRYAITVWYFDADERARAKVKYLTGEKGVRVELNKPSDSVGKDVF

SMILES | IC50 [1] [µM] | IC50 [2] [µM] | IC50 [3] [µM] | IC50 (Egl nine homolog 1) [µM] | IC50 [4] [µM] | IC50 [5] [µM] | IC50 [6] [µM] | IC50 [7] [µM] | IC50 [8] [µM] | IC50 [9] [µM]
CN(C)NC(=O)CCC(=O)O | > 100 | 2.1 | > 100 | > 100 | > 100 | 127 | > 100 | > 100 | – | –
C[N+](C)(C)NC(=O)CCC(=O)O | > 100 | – | > 100 | > 100 | > 100 | > 100 | > 100 | > 100 | 63 | 35
CNNC(=O)CCC(=O)O | > 100 | – | > 100 | 14.2 | > 100 | > 100 | 1.1 | 4.3 | 0.37 | 3.4
NNC(=O)CCC(=O)O | > 100 | – | > 100 | > 100 | > 100 | > 100 | 0.48 | 0.2 | 0.25 | 0.48
CN(C)N(C)C(=O)CCC(=O)O | > 100 | – | > 100 | > 100 | > 100 | > 100 | > 100 | > 100 | 3.7 | 11.5
CC(C)NC(=O)CCC(=O)O | > 100 | – | > 100 | > 100 | > 100 | > 100 | > 100 | > 100 | > 100 | > 100
CN(C)OC(=O)CCC(=O)O | 41.7 | – | > 100 | 6.3 | > 100 | > 100 | 42 | > 100 | 9.1 | 6.9
CN(C)NC(=O)CCC(=O)NN(C)C | > 100 | – | > 100 | > 100 | > 100 | > 100 | > 100 | > 100 | > 100 | 117
O=C(O)CCC(=O)NO | 1.1 | – | > 100 | 19.6 | > 100 | 3 | 1.9 | 0.4 | 0.43 | 1.7
CC(=O)CC(=O)CCC(=O)O [SUCCINYLACETONE] | 16.5 | – | > 100 | > 100 | > 100 | 12.7 | 4.5 | 23.9 | 0.57 | 2.3

Reference: ChEMBL document CHEMBL2163321 (J Med Chem, 2012)
